Screens from PubChem BioAssay.
Most compounds without a hit are left out; they make up all but 5.3% or so of the library.
CSC inhib – blocks cancer stem cells; 300,000 tested, 1.1% active; inhibition, % at 7.5 µM; AID 2717; cancer stem cell-like cells viability, luminescence; in the data active = inhibition above about 75%; inconclusive = no clear call, values can overlap the other calls; tested in HMLE shEcad cells
Mdm2 MdmX PPI – disrupts the human Mdm2-MdmX interaction; O15151+Q00987; 330,000 tested, 3% active; SaOS-2 split-luciferase Mdm2/MdmX complementation, luminescence; inhibition, % at 8 µM;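 active = inhibition of at least 50% at 8 µM in the primary screen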
Target sequence (O15151 whole entry, looked up): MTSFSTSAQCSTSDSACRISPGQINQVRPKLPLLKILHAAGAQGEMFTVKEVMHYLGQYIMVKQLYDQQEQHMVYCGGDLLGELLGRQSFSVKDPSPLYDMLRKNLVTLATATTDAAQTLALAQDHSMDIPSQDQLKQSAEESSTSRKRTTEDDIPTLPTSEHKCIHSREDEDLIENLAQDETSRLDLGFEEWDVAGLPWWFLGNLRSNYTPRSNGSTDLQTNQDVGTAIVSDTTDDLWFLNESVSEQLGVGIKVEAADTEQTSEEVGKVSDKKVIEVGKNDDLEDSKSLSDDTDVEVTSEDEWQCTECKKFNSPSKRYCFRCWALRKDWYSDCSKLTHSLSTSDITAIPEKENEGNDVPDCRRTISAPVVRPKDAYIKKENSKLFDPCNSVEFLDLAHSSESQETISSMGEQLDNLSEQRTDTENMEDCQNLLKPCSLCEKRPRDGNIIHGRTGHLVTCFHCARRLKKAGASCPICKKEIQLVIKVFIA
Target sequence (Q00987 whole entry, looked up): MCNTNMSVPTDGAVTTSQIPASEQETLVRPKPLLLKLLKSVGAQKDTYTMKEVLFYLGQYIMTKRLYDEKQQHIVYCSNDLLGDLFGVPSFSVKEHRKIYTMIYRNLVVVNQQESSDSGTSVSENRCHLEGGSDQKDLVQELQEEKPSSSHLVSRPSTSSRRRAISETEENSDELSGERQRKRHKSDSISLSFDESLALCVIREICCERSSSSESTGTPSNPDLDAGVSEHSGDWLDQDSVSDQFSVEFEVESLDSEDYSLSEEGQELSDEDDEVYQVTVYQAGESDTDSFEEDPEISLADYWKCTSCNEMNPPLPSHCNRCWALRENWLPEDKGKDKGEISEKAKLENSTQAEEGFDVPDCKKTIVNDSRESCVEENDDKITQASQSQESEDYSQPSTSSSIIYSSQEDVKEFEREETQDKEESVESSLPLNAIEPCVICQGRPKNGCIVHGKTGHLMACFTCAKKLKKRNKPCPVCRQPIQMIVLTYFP
NALP3 yeast inh – NALP3 inhibition in yeast | AID 2825 | 330,000 tested, 0.39% active | inhibition, % at 10 µM | Yeast reconstituted NLRP3/ASC/caspase-1, beta-gal luminescence, 24 h;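 active = inhibition of 50% or more; inactive = inhibition below 50%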
Beta apoptosis – beta cell apoptosis inhibition; protection from apoptosis, % (test concentration not listed); 300,000 tested, 0.8% active; INS-1E cytokine-induced death, ATP luminescence, 48 h; percent of positive-control rescue, neutral wells zero; AID 435005;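 active = Every replicate reaches about 75%, or at least half do and their mean reaches it too, limit read from the data; inconclusive = At least half of replicates reach the limit but their mean does not; inactive = Under half of replicates reach the limit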;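 note: higher means more ATP so stronger rescue from cytokine killing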
T cruzi repl – blocks replication of Trypanosoma cruzi; T. cruzi beta-gal in NIH3T3, luminescence, 90 h; inhibition, % (test concentration not listed); 300,000 tested, 1.4% active;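 active = mean inhibition across valid replicates above about 55%, limit read from the data; inconclusive = mean below that limit but half or more replicates reach it; inactive = mean below it, under half of replicates reach it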;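 note: signal also drops with host cell toxicity which is not excluded here; higher percent means less beta-gal luminescence so fewer parasites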
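Assay system: NIH/3T3 host cells with β-galactosidase reporter T. cruzi; input: 5,000 host fibroblasts per well; compound: single 50 nL compound addition per well in DMSO; timing: ≥90 h infection period, 3 h prior cell attachment; measured by: GalScreen β-gal luminescence, detergent lysis, 60 min; evaluation: percent inhibition of parasite-derived β-gal signal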
Calb FLC – C. albicans growth modulation with fluconazole; C. albicans CaCi-2 (fluconazole-resistant clinical isolate) + fluconazole, Alamar Blue growth, 48 h; growth inhibition, % (no concentration beside the values); 300,000 tested, 0.57% active; AID 1979;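 active = growth inhibition above about 58% in most replicates, limit read from the data, passing the limit was not always enough; inconclusive = exactly half the replicates above a set limit; inactive = most replicates below a set limit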;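 note: all wells also contain fluconazole at 8 µg/ml as a sub-toxic cotreatment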
Mdm2 MdmX conf – human Mdm2/MdmX binding inhibition, confirmed; AID 489028; shares compounds with Mdm2 MdmX PPI; inhibition, % at 8 µM; 10,000 tested, 55% active; luminescent assay; in the data active = inhibition above about 40%
FLuc counter – inhibits full-length luciferase, flagging false Mdm2/MdmX hits; shares compounds with Mdm2 MdmX PPI; SaOS-2 full-length luciferase counterscreen, luminescence; inhibition, % at 8 µM; 6,200 tested, 77% active; AID 504607;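 active = mean inhibition at 8 µM reaching about 37%, which flags the compound as non-specific, limit read from the data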;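 note: p53-null SaOS-2 cells with luciferase driven by a doxycycline-inducible promoter; compound on cells about two nights before reading with doxycycline added after day one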
A number is an active result; - = inactive; ? = inconclusive; . = not tested or not shown.

SMILES	CSC inhib	Mdm2 MdmX PPI	NALP3 yeast inh	Beta apoptosis	T cruzi repl	Calb FLC	Mdm2 MdmX conf	FLuc counter
CC(=O)Nc1cccc(-c2csc(N)n2)c1	-	-	-	-	-	-	.	.
O=C(Nc1nccs1)C(=O)c1c[nH]c2ccccc12	-	-	-	.	-	-	.	.
C=C(C(=O)c1ccccc1)C(CC(=O)c1ccccc1)c1ccccc1 (centres undefined)	?	101	-	-	-	-	99	55
COc1ccc(S(=O)Cc2ccc(C(=O)N3CCN(c4cccc(C)c4C)CC3)o2)cc1 (centres undefined)	-	50	-	-	-	-	55	36
CCN(/C=N/c1sc2c(c1C#N)CCCCC2)CC	-	-	-	-	.	-	.	.
CCOc1ccc(NC(=O)COC(=O)Cn2nc(C)c([N+](=O)[O-])c2C)cc1OCC	-	-	-	-	.	.	.	.
CCC(C)NC(=S)Nc1ccc2nc(N3CCN(CC)CC3)cc(C)c2c1 (centres undefined)	-	52	-	-	-	-	-	61
Cc1ccc(C(=O)NCCN2C3=NC[C@@H](Cc4ccccc4)N3C[C@H]2Cc2ccc(O)cc2)cc1Br	-	81	-	-	-	-	-	.
O=C(CNC(=O)c1ccc(S(=O)(=O)N2CCCC2)cc1)N/N=C/c1ccccc1Cl	-	-	-	-	-	-	.	.
Cc1cccc2sc(N(CCCN(C)C)C(=O)CN3C(=O)c4ccccc4C3=O)nc12	-	-	-	-	-	-	.	.
CC1CCCN(CCCNC(=O)c2ccc(CS(=O)(=O)c3c(Cl)cccc3Cl)o2)C1 (centres undefined)	-	-	-	-	-	-	.	.
COc1cc2c(cc1OC)C1(Nc3c-2c(C)nn3-c2ccccc2)C(=O)Nc2ccccc21 (centres undefined)	.	-	-	-	.	.	.	.
O=C(O)CCCn1c(O)c(C=C2N=c3ccccc3=N2)sc1=S	-	-	-	-	-	-	.	.
CC(C)C[C@H](NC(=O)c1nc[nH]c1C(=O)NCC(=O)OC(C)(C)C)C(=O)OC(C)(C)C	-	-	-	-	-	-	.	.
COc1ccc([C@H]2CC(=O)C=C(c3c(OC)cccc3OC)C2)cc1	-	56	-	-	.	.	53	51
Cc1cc(C)n(CCCN2CCC(C(=O)Nc3cccc(-c4cccc(F)c4)c3)CC2)n1	-	58.0	-	-	-	-	55.6	74.2
O=C(CCC(=O)N1CCN(S(=O)(=O)c2ccccc2)CC1)c1cccs1	-	-	-	-	-	?	.	.
Cn1ncc2c(Nc3ccc(Br)cc3)nc(Nc3ccc(Br)cc3)nc21	103	60	-	-	-	-	-	.
COc1ccc(-c2cc(C(=O)N(C)Cc3ccccc3F)c3ccccc3n2)cc1OC	-	70.1	-	-	-	-	-	105.5
COc1cccc(NC(=O)C(=O)N/N=C/c2cc(C)n(-c3ccc(Cl)c(Cl)c3)c2C)c1	-	55	-	-	-	-	-	.
CCN1CCN(Cc2ccc(NC(=O)c3cc(NC(=O)C(=O)c4c[nH]c5ccccc45)cc(OC)c3)cc2C(F)(F)F)CC1	-	99	-	98	?	-	-	.
COc1ccc(-c2cc(C(F)F)n3ncc(C(=O)NCC4CCCO4)c3n2)cc1 (centres undefined)	-	-	-	-	-	-	.	.
CN1CC(=O)Nc2ccc(Br)cc2C1=O	-	-	-	.	-	-	.	.
CC(=O)NC(c1ccco1)c1cc(F)c2cccnc2c1O (centres undefined)	-	57	-	82	.	.	49	44
COC(=O)c1ccccc1NC(=O)CSc1n[nH]c(C)n1	-	-	-	-	-	-	.	.
SMILES	CSC inhib	Mdm2 MdmX PPI	NALP3 yeast inh	Beta apoptosis	T cruzi repl	Calb FLC	Mdm2 MdmX conf	FLuc counter
O=C(c1cccc(S(=O)(=O)Nc2ccc(F)cc2)c1)N1CCCC1	.	-	-	-	.	.	.	.
c1ccc(CN2CCC(Nc3nc(-c4cccs4)nc4ccccc34)CC2)cc1	109	93	-	-	-	-	-	74
CCCCC1CCC(C(=O)N(CCCC)c2c(N)n(CCCC)c(=O)[nH]c2=O)CC1 (centres undefined)	-	98.9	-	-	-	-	-	.
Cc1cc(C)c(S(=O)(=O)N2CCCOC2CNC(=O)C(=O)NCCCn2ccnc2)c(C)c1 (centres undefined)	-	-	-	-	-	-	.	.
CCOC(=O)CNc1nc(Cl)nc(Nc2ccc(C)cc2)n1	-	-	-	-	-	-	.	.
Oc1c(CN2CCN(c3ccccn3)CC2)cc(Cl)c2cccnc12	?	72	-	109	75	-	71	-
Cc1ccc(/C=C(\NC(=O)c2ccccc2)C(=O)NC(Cc2ccccc2)C(=O)O)cc1 (centres undefined)	-	-	-	-	-	-	.	.
CN(C)CC/C=C1\c2ccccc2Sc2cc(F)c(Cl)cc21	-	65.5	-	-	-	-	-	78.1
O=c1[nH]c(/C=C/c2ccc(OC(F)F)cc2)nc2c1cnn2-c1ccccc1	-	66.4	-	-	-	-	-	.
COc1ccc(C(=O)/C=C/c2cc(OC)c(O)c(OC)c2)c(F)c1	?	50.9	-	-	-	-	-	.
COc1ccc(-n2nc(C(=O)NCC(=O)Nc3cccc(NC(C)=O)c3)c3ccccc3c2=O)cc1	-	-	-	-	-	-	.	.
COc1cc2c3nnc(-c4ccc(F)cc4)c-3cn(Cc3ccc(F)cc3)c2cc1OC	-	100	-	-	-	?	-	.
CCOC(=O)C1(Cc2ccccc2)CCN(Cc2ccon2)CC1	-	-	-	-	-	-	.	.
O=C(NCc1ccccc1)c1nc(-c2cccs2)no1	-	-	-	-	-	.	.	.
O=C(Nc1nc2c(Cl)cccc2s1)c1ccc([N+](=O)[O-])o1	-	-	-	.	-	-	.	.
Cc1ccc(NC(=O)CN2CCC(C(=O)c3ccc4c(c3)OCCO4)CC2)cc1	-	-	-	-	-	-	.	.
O=C(COC(=O)c1ccc(F)c([N+](=O)[O-])c1)NC(=O)NCc1ccccc1	-	73	-	-	.	.	-	.
Cc1ccc(C)n1-c1c(C(=O)NN)cnn1-c1ccccc1	-	-	-	-	-	-	.	.
COc1cccc(/C=N/NC(=O)CNC(=O)C(c2ccccc2)c2ccccc2)c1O	.	57.2	-	-	-	-	67.6	-
Cc1noc(C)c1CSc1nc2[nH]ncc2c(=O)n1-c1ccccc1	-	69	-	-	-	-	68	61
CCOc1ccc(NS(=O)(=O)c2cc(NC(=O)c3ccc(C)cc3)ccc2Cl)cc1	-	57	-	-	-	-	67	64
CCOC(=O)C1=C(COC(=O)C(C)(C)Oc2ccc(Cl)cc2)NC(=O)NC1C (centres undefined)	.	-	-	-	.	.	.	.
